# Assay results from publication PMC5074691 (Cell reports, 2016).
# Changes are numbered by the printed parent chain. Numbers in names are those of the source. No end group written: not given here.
# T1: MORC3 CW domain (residues 407-455), crystallised (human, UniProt Q14149 407-455)
# T1 chain (looked up): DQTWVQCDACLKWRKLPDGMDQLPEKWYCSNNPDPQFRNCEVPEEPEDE
# B1: WT FLAG-MORC3: FLAG-tagged full length wild-type MORC3 (protein, UniProt Q14149 1-939, looked up)
# chain: MAAQPPRGIRLSALCPKFLHTNSTSHTWPFSAVAELIDNAYDPDVNAKQIWIDKTVINDHICLTFTDNGNGMTSDKLHKMLSFGFSDKVTMNGHVPVGLYGNGFKSGSMRLGKDAIVFTKNGESMSVGLLSQTYLEVIKAEHVVVPIVAFNKHRQMINLAESKASLAAILEHSLFSTEQKLLAELDAIIGKKGTRIIIWNLRSYKNATEFDFEKDKYDIRIPEDLDEITGKKGYKKQERMDQIAPESDYSLRAYCSILYLKPRMQIILRGQKVKTQLVSKSLAYIERDVYRPKFLSKTVRITFGFNCRNKDHYGIMMYHRNRLIKAYEKVGCQLRANNMGVGVVGIIECNFLKPTHNKQDFDYTNEYRLTITALGEKLNDYWNEMKVKKNTEYPLNLPVEDIQKRPDQTWVQCDACLKWRKLPDGMDQLPEKWYCSNNPDPQFRNCEVPEEPEDEDLVHPTYEKTYKKTNKEKFRIRQPEMIPRINAELLFRPTALSTPSFSSPKESVPRRHLSEGTNSYATRLLNNHQVPPQSEPESNSLKRRLSTRSSILNAKNRRLSSQFENSVYKGDDDDEDVIILEENSTPKPAVDHDIDMKSEQSHVEQGGVQVEFVGDSEPCGQTGSTSTSSSRCDQGNTAATQTEVPSLVVKKEETVEDEIDVRNDAVILPSCVEAEAKIHETQETTDKSADDAGCQLQELRNQLLLVTEEKENYKRQCHMFTDQIKVLQQRILEMNDKYVKKETCHQSTETDAVFLLESINGKSESPDHMVSQYQQALEEIERLKKQCSALQHVKAECSQCSNNESKSEMDEMAVQLDDVFRQLDKCSIERDQYKSEVELLEMEKSQIRSQCEELKTEVEQLKSTNQQTATDVSTSSNIEESVNHMDGESLKLRSLRVNVGQLLAMIVPDLDLQQVNYDVDVVDEILGQVVEQMSEISST
# modifications: full-length FLAG tag
# B2: C416A: FLAG-tagged MORC3 mutant in CW domain that disrupts the CW structure (protein, UniProt Q14149 1-939, looked up, variant C416A)
# chain: B1 chain with C416A
# modifications: full-length FLAG tag
# B3: W419A: FLAG-tagged MORC3 mutant that abrogates binding to the histone H3 tail (protein, UniProt Q14149 1-939, looked up, variant W419A)
# chain: B1 chain with W419A
# modifications: full-length FLAG tag
# B4: C416S: FLAG-tagged MORC3 mutant in CW domain that disrupts the CW structure (protein, UniProt Q14149 1-939, looked up, variant C416S)
# chain: B1 chain with C416S
# modifications: full-length FLAG tag
# B5: MORC3 His-ATPase domain (aa 1-392) (domain or fragment)
# chain: MAAQPPRGIRLSALCPKFLHTNSTSHTWPFSAVAELIDNAYDPDVNAKQIWIDKTVINDHICLTFTDNGNGMTSDKLHKMLSFGFSDKVTMNGHVPVGLYGNGFKSGSMRLGKDAIVFTKNGESMSVGLLSQTYLEVIKAEHVVVPIVAFNKHRQMINLAESKASLAAILEHSLFSTEQKLLAELDAIIGKKGTRIIIWNLRSYKNATEFDFEKDKYDIRIPEDLDEITGKKGYKKQERMDQIAPESDYSLRAYCSILYLKPRMQIILRGQKVKTQLVSKSLAYIERDVYRPKFLSKTVRITFGFNCRNKDHYGIMMYHRNRLIKAYEKVGCQLRANNMGVGVVGIIECNFLKPTHNKQDFDYTNEYRLTITALGEKLNDYWNEMKVKKNTE
# B6: His-ATPase: His-tagged isolated ATPase domain of MORC3 (aa 1-392) (protein)
# chain: B5 chain
# modifications: left off: His tag, end not stated, kept
# B7: histone H3K4me3 peptide (residues 1-12 of H3) (peptide, UniProt P68431 2-13, looked up)
# peptide: ARTK(Me3)QTARKSTG
# B8: His-ATPase-CW: MORC3 construct harboring linked ATPase and CW domains (aa 1-455), His-tagged (protein)
# chain: MAAQPPRGIRLSALCPKFLHTNSTSHTWPFSAVAELIDNAYDPDVNAKQIWIDKTVINDHICLTFTDNGNGMTSDKLHKMLSFGFSDKVTMNGHVPVGLYGNGFKSGSMRLGKDAIVFTKNGESMSVGLLSQTYLEVIKAEHVVVPIVAFNKHRQMINLAESKASLAAILEHSLFSTEQKLLAELDAIIGKKGTRIIIWNLRSYKNATEFDFEKDKYDIRIPEDLDEITGKKGYKKQERMDQIAPESDYSLRAYCSILYLKPRMQIILRGQKVKTQLVSKSLAYIERDVYRPKFLSKTVRITFGFNCRNKDHYGIMMYHRNRLIKAYEKVGCQLRANNMGVGVVGIIECNFLKPTHNKQDFDYTNEYRLTITALGEKLNDYWNEMKVKKNTEYPLNLPVEDIQKRPDQTWVQCDACLKWRKLPDGMDQLPEKWYCSNNPDPQFRNCEVPEEPEDE
# modifications: left off: His tag, end not stated, kept
# Assays:
# [1] = target: MORC3 CW domain (wild type, GST tag cleaved) (human); assay: other fluorescence titration
# chromatin in HeLa cells = assay: Chromatin association assay; type: cell-based; conditions: 48 h post transfection, fractionation and immunoblot
# Outline: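 HeLa cells (DMEM, 10% FBS, pen/strep) are transfected with full-length human N-terminal 3xFLAG-MORC3, WT or CW mutants, and trypsinized at 48 h. The washed chromatin pellet is nuclease-solubilized. Fractions (1–5 µg) are immunoblotted for FLAG, β-tubulin and H3.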
# [2] = test system: nuclear bodies (NBs) in HeLa cells; assay: Confocal immunofluorescence of FLAG-tagged MORC3; type: cell-based; conditions: 48 h post transfection, anti-FLAG
# Outline: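 HeLa in DMEM/10% FBS/penicillin-streptomycin grown on chamber slides, transiently transfected (TurboFect) with WT or CW-mutant 3xFLAG-MORC3 (C416S, C416A, W419A). At 48 h: cold methanol fixation (−20°C, 10 min), 1% BSA block 30 min, anti-FLAG 1:200 for 1 h at 25°C, then Alexa Fluor 647 secondary 1:1000 for 1 h. DAPI mount; confocal imaging with 100X objective.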
# MORC3-CW E453A (human) = assay: ITC
# Widom 601 DNA = assay: EMSA with Widom 601 DNA; type: binding; conditions: 1 to 20 molar excess protein; 601 DNA (3 pM); 20 mM Tris-HCl pH 7.5, 150 mM NaCl, 2 mM DTT; 1 h, room temperature
# Outline: (§1)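 MORC3 His-ATPase (aa 1–392, E. coli-expressed, Ni-NTA purified) is titrated onto the nucleic acid substrate; for 601 DNA, His-ATPase-CW (aa 1–455) is also tested. Mixtures run on 5% polyacrylamide gels in 0.2x TB at 150 V for 1 h on ice, then are stained with ethidium bromide and imaged.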
# [3] = test system: reconstituted nucleosome core particles (NCPs); assay: EMSA with nucleosome core particles; type: binding; conditions: 1 to 20 molar excess protein; NCPs (3 pM); 20 mM Tris-HCl pH 7.5, 150 mM NaCl, 2 mM DTT; 1 h, room temperature
# Outline: as §1
# MORC3-CW E453A = assay: 1H,15N TROSY/HSQC NMR titration and competition on MORC3-CW E453A; type: binding, human
# [4] = target: T1, MORC3 CW domain (residues 407-455), …; assay: crystal structure
# MORC3 His-ATPase-CW = assay: ATPase assay; type: biochemical, human; conditions: with DNA
# Outline: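 Human MORC3 His-ATPase-CW (aa 1–455), expressed in E. coli Rosetta2(DE3) pLysS, Ni-NTA purified in HEPES buffers, used at 1.5–3.0 μM. Run 20 min at 22 °C or 30 min at 30 °C, read at A360. SD from ≥3 experiments (two at 30 °C).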
molecule,measurement,setting,value
histone H3K4me3 peptide (residues 1-12 of H3) (from UniProt P68431 2-13),Kd,[1],640 nM
histone H3K4me1 peptide,Kd,[1],740 nM
histone H3K4me2 peptide,Kd,[1],670 nM
B1,association with chromatin,chromatin in HeLa cells,purifies in the chromatin and soluble fractions
same,nuclear localization,[2],localized to NBs
B2,association with chromatin,chromatin in HeLa cells,did not associate with chromatin and were found only in the soluble fractions
same,nuclear localization,[2],diffused throughout the nucleus
B3,association with chromatin,chromatin in HeLa cells,did not associate with chromatin and were found only in the soluble fractions
same,nuclear localization,[2],diffused throughout the nucleus
B4,association with chromatin,chromatin in HeLa cells,did not associate with chromatin and were found only in the soluble fractions
B5,Kd,MORC3-CW E453A (human),9000 nM
same,stoichiometry N,MORC3-CW E453A (human),1
B6,DNA binding by EMSA,Widom 601 DNA,resulted in a shift of the DNA and/or NCP bands
same,NCP binding by EMSA,[3],resulted in a shift of the DNA and/or NCP bands
same,chemical shift perturbation / complex formation in TROSY,"MORC3-CW E453A; 10 mM HEPES pH 7.4, 100 mM NaCl, 1 mM TCEP, 7% D2O, 298K",Substantial chemical shift perturbations
same,displacement of H3K4me0 from CW E453A:H3K4me0 complex,"MORC3-CW E453A; His-ATPase titrated into CW E453A:H3K4me0 (1:4), 10 mM HEPES pH 7.4",could not efficiently displace H3K4me0
B7,binding result,[4],binds
B8,effect of linked CW on rate of hydrolysis in the presence of DNA,MORC3 His-ATPase-CW,considerably decreased the rate of hydrolysis in the presence of DNA
same,DNA binding by EMSA,Widom 601 DNA,impaired
